The source made the active and inactive calls. No cut-off for these calls is given here.
Key:
[1] = tested on: double-stranded DNA oligonucleotide dsOligo (synthetic); assay: Binding affinity to synthetic duplex DNA oligonucleotide dsOligo assessed as change in melting temperature at 1.5 uM in presence of K+ by spectrophotometric analysis
Calf thymus DNA [2] = assay: Binding affinity to calf thymus duplex DNA assessed as change in the intensities of positive band formation at 250 nm up to 10 uM in presence of K+ by CD spectroscopic method; format: ADME, nucleic-acid assay, Bos taurus; settings: cattle, 0.25 µM
Quadruplex DNA [3] = assay: Binding affinity to human TA-core of telomeric sequence G-quadruplex DNA assessed as red shift at 500 nanometer at 5 uM in presence of 100 mM KCl by UV-vis spectrophotometric analysis; format: nucleic-acid assay
How it was run: (§1)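 Absorption spectra at 25 °C of 5.0 μM ligand in 50 mM Tris-HCl pH 7.4, 0.10 M KCl, titrated with TA-core (0–15.7 μM) or CT-DNA (0–323.4 μM; concentration in base pairs).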

Quadruplex DNA [4] = assay: Binding affinity to human TA-core of telomeric sequence G-quadruplex DNA assessed as stabilization of antiparallel G-quadruplex structure by measuring increase in intensities of negative band at 240 nanometer up to 7.5 uM in presence of K+ by CD spectroscopic method; format: nucleic-acid assay
Quadruplex DNA [5] = assay: Binding affinity to human TA-core of telomeric sequence G-quadruplex DNA assessed as stabilization of antiparallel G-quadruplex structure by measuring increase in intensities of positive band at 290 nanometer up to 7.5 uM in presence of K+ by CD spectroscopic method; format: nucleic-acid assay
Quadruplex DNA [6] = assay: Binding affinity to human TA-core of telomeric sequence G-quadruplex DNA assessed as change in enthalpy at 100 uM in presence of K+ by isothermal titration calorimetric method; format: nucleic-acid assay
How it was run: (§2)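 ITC at 25 °C: TA-core (10 μM in cell) annealed 95 °C 10 min, cooled 1.0 °C/min to 25 °C, in 50 mM AcOK-AcOH pH 5.5 (K+ lines) or AcONa-AcOH pH 5.5 (Na+ lines). Ligand at 100 μM in same buffer injected repeatedly (1.96 μL each). Solutions degassed 10 min; data fitted to an independent-site model.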

Quadruplex DNA [7] = assay: Binding affinity to human TA-core of telomeric sequence G-quadruplex DNA assessed as change in melting temperature at 1.5 uM in presence of Na+ by spectrophotometric analysis; format: nucleic-acid assay
How it was run: (§3)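 Melting of 1.5 μM TA-core followed by CD at 288 nm in 50 mM Tris-HCl pH 7.4 with 20 mM KCl or 20 mM NaCl. Run without or with 1.5 μM ligand (1:1 ligand:DNA), heating at 60 °C/h, data every 0.5 °C, 1 cm cell.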

Calf thymus DNA [8] = assay: Binding affinity to calf thymus duplex DNA assessed as change in the intensities of positive band formation at 250 nm up to 10 uM in presence of Na+ by CD spectroscopic method; format: ADME, nucleic-acid assay, Bos taurus; settings: cattle, 0.25 µM
Calf thymus DNA [9] = assay: Binding affinity to calf thymus duplex DNA assessed as isosbestic point at 5 uM by UV-vis spectrophotometric analysis; format: ADME, nucleic-acid assay, Bos taurus; settings: cattle
How it was run: as §1

Calf thymus DNA [10] = assay: Binding affinity to calf thymus duplex DNA assessed as hypochromic shift at 500 nanometer at 5 uM in presence of 100 mM KCl by UV-vis spectrophotometric analysis relative to control; format: ADME, nucleic-acid assay, Bos taurus; settings: cattle
How it was run: as §1

Quadruplex DNA [11] = assay: Binding affinity to human TA-core of telomeric sequence G-quadruplex DNA assessed as change in entropy at 100 uM in presence of K+ by isothermal titration calorimetric method; format: nucleic-acid assay
How it was run: as §2

Calf thymus DNA [12] = assay: Binding affinity to calf thymus duplex DNA assessed as change in the intensities of negative band formation at 280 nm up to 10 uM in presence of K+ by CD spectroscopic method; format: ADME, nucleic-acid assay, Bos taurus; settings: cattle, 0.28 µM
[13] = tested on: double-stranded DNA oligonucleotide dsOligo (synthetic); assay: Binding affinity to synthetic duplex DNA oligonucleotide dsOligo assessed as increase in melting temperature at 3 to 4.5 uM in presence of K+ by spectrophotometric analysis
Quadruplex DNA [14] = assay: Binding affinity to human TA-core of telomeric sequence G-quadruplex DNA assessed as hypochromic shift at 500 nanometer at 5 uM in presence of 100 mM KCl by UV-vis spectrophotometric analysis relative to control; format: nucleic-acid assay
How it was run: as §1

Quadruplex DNA [15] = assay: Binding affinity to human TA-core of telomeric sequence G-quadruplex DNA assessed as change in entropy at 100 uM in presence of Na+ by isothermal titration calorimetric method; format: nucleic-acid assay
How it was run: as §2

Quadruplex DNA [16] = assay: Binding affinity to human TA-core of telomeric sequence G-quadruplex DNA assessed as stabilization of antiparallel structure formation up to 5 equiv by CD spectroscopic method; format: nucleic-acid assay
Quadruplex DNA [17] = assay: Binding affinity to human TA-core of telomeric sequence G-quadruplex DNA assessed as stabilization of antiparallel structure formation up to 4.5 uM in presence of Na+ by CD spectroscopic method; format: nucleic-acid assay
[18] = Selectivity ratio of binding constant for human TA-core of telomeric sequence G-quadruplex DNA to binding conctant for calf thymus duplex DNA
Quadruplex DNA [19] = assay: Binding affinity to human TA-core of telomeric sequence G-quadruplex DNA assessed as change in enthalpy at 100 uM in presence of Na+ by isothermal titration calorimetric method; format: nucleic-acid assay
How it was run: as §2

Calf thymus DNA [20] = assay: Binding affinity to calf thymus duplex DNA assessed as hyperchromic shift at 550 nanometer at 5 uM in presence of 100 mM KCl by UV-vis spectrophotometric analysis relative to control; format: ADME, nucleic-acid assay, Bos taurus; settings: cattle
How it was run: as §1

Calf thymus DNA [21] = assay: Binding affinity to calf thymus duplex DNA assessed as change in the intensities of positive band formation at 250 nm up to 10 uM by CD spectroscopic method; format: ADME, nucleic-acid assay, Bos taurus; settings: cattle, 0.25 µM
Calf thymus DNA [22] = assay: Binding affinity to calf thymus duplex DNA assessed as red shift at 500 nanometer at 5 uM in presence of 100 mM KCl by UV-vis spectrophotometric analysis; format: ADME, nucleic-acid assay, Bos taurus; settings: cattle
How it was run: as §1

Quadruplex DNA [23] = assay: Binding affinity to human TA-core of telomeric sequence G-quadruplex DNA assessed as change in melting temperature at 1.5 uM in presence of K+ by spectrophotometric analysis; format: nucleic-acid assay
How it was run: as §3

[24] = Binding affinity to 27-mer DNA hairpin (unknown origin) at 100 uM in presence of K+ by isothermal titration calorimetric method
Quadruplex DNA [25] = assay: Binding affinity to human TA-core of telomeric sequence G-quadruplex DNA assessed as isosbestic point at 5 uM in presence of 100 mM KCl by UV-vis spectrophotometric analysis; format: nucleic-acid assay
How it was run: as §1

[26] = Binding affinity to 27-mer DNA hairpin (unknown origin) at 100 uM in presence of Na+ by isothermal titration calorimetric method
[27] = Inhibition of telomerase (unknown origin) by TRAP assay; design: species or system Homo sapiens
How it was run: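 TRAP with a TRAPeze kit, using positive-control cell lysate (250 cells per reaction). Extension 30 °C 1 h, then 35 PCR cycles. Products run on 12.5% PAGE, GelStar-stained and analyzed per kit.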

DNA = assay: Binding affinity to Escherichia coli pUC19 duplex DNA assessed as unwinding of supercoiled DNA up to 40 uM after 1 hr in presence of human topoisomerase-1 by agarose gel electrophoresis; format: ADME, nucleic-acid assay
How it was run: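 pUC19 plasmid (0.025 μg/μL) preincubated 5 min at 37 °C with human Topo I (0.25 units/μL, 0.01% BSA) in 35 mM Tris-HCl pH 8.0, 72 mM KCl, 5 mM MgCl2, 5 mM DTT, 5 mM spermidine. Ligand then added and incubated 1 h at 37 °C. Stopped with SDS, proteinase K digested, phenol/chloroform extracted, run on 1% agarose, GelStar-stained.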

Calf thymus DNA [28] = assay: Binding affinity to calf thymus duplex DNA assessed as change in the intensities of negative band formation at 280 nm up to 10 uM in presence of Na+ by CD spectroscopic method; format: ADME, nucleic-acid assay, Bos taurus; settings: cattle, 0.28 µM
Quadruplex DNA [29] = assay: Binding affinity to human TA-core of telomeric sequence G-quadruplex DNA assessed as hyperchromic shift at 550 nanometer at 5 uM in presence of 100 mM KCl by UV-vis spectrophotometric analysis relative to control; format: nucleic-acid assay
How it was run: as §1

Calf thymus DNA [30] = assay: Binding affinity to calf thymus duplex DNA assessed as change in the intensities of negative band formation at 280 nm up to 10 uM by CD spectroscopic method; format: ADME, nucleic-acid assay, Bos taurus; settings: cattle, 0.28 µM

deltaTm [1]: -1 °C | Activity (Calf thymus DNA [2]): Not Active | Activity (Quadruplex DNA [3]): 13 nm | Activity (Quadruplex DNA [4]): Active | Activity (Quadruplex DNA [5]): Active | deltaH (Quadruplex DNA [6]): -6.71 kcal/mol | ΔTm (Quadruplex DNA [7]): 14 °C | Activity (Calf thymus DNA [8]): Not Active | Activity (Calf thymus DNA [9]): 520 nm | Activity (Calf thymus DNA [10]): 50% | -TdeltaS (Quadruplex DNA [11]): -1.56 kcal/mol | Activity (Calf thymus DNA [12]): Not Active | Activity [13]: Not Active | Activity (Quadruplex DNA [14]): 42% | -TdeltaS (Quadruplex DNA [15]): -1.7 kcal/mol | Activity (Quadruplex DNA [16]): Active | Activity (Quadruplex DNA [17]): Active | Selectivity ratio [18]: 900 | deltaH (Quadruplex DNA [19]): -7.14 kcal/mol | Activity (Calf thymus DNA [20]): 29% | Activity (Calf thymus DNA [21]): Not Active | Activity (Calf thymus DNA [22]): 8 nm | ΔTm (Quadruplex DNA [23]): 21 °C | Activity [24]: inactive | Activity (Quadruplex DNA [25]): 510 nm | Activity [26]: inactive | IC50 [27]: 240 nM | Activity (DNA): Not Active | Activity (Calf thymus DNA [28]): Not Active | Activity (Quadruplex DNA [29]): 55% | Activity (Calf thymus DNA [30]): Not Active
Structure (SMILES): O=C1CCCCCC(=O)NCCCN2CCN(CCCN3C(=O)c4ccc5c6ccc7c8c(ccc(c9ccc(c4c59)C3=O)c86)C(=O)N(CCCN3CCN(CCCN1)CC3)C7=O)CC2

Reference: ChEMBL document CHEMBL4177642, “Cyclic perylene diimide: Selective ligand for tetraplex DNA binding over double stranded DNA” (Bioorg Med Chem, 2017)
